# The entries come from a sample that favours hits as a whole.
# HCT116 PTEN-null – PTEN-deleted cell growth suppression. HCT116 PTEN-null viability, CellTiter-Glo, 60 h; active compounds read low. viability, % at 10 µM. actives 1.2% (n = 140,000). AID 827;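 active = viability at or below a set limit, 4 SD under the median of all tested compounds, cut at about 3.7% in these data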;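 also: PTEN knockout HCT116 line with beta catenin targeted HCT116 as companion control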
# HUVEC prolif 384 – inhibitors of human endothelial cell proliferation. actives 1.1% (n = 86,000). viability, % at 10 µM (by protocol). HUVEC proliferation, CellTiter-Glo luminescence, 72 h; active compounds read low;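 active = viability at or below 30%; inactive = viability above 30%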;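 also: 100% = median luminescence of DMSO-only cell control wells on each plate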
# H69AR growth 86K – blocks growth of human H69AR lung tumor cells | viability, % at 10 µM | AID 598 | H69AR lung tumor viability, ATP luminescence, 72 h; active compounds read low | actives 6% (n = 85,000);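 active = viability at or below 40%; inactive = viability above 40%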;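 also: multidrug resistant small cell line overexpressing MRP-1 efflux transporter; 100% = mean luminescence of untreated control wells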
# Lung fibro prol – blocks proliferation of human lung fibroblasts; actives 1.1% (n = 85,000); AID 719; LL 47 human lung fibroblast viability, ATP luminescence; active compounds read low; viability, % at 10 µM;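 active = viability at or below 50% in the single dose screen; inactive = viability above 50%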;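 also: compound exposure lasted 72 h before the ATP readout; 100% = median luminescence of untreated cell-only wells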
#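 Test system: LL 47 human lung fibroblasts / Incubation: 72 h compound exposure at 37 °C after overnight plating / Technique: luminescent ATP detection, CellTiter-Glo / Compound dosing: 0.1% DMSO in all compound wells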
# HCT116 bCat-KO – beta-catenin-lacking colon tumor cell growth suppression. viability, % at 10 µM. HCT116 beta-catenin knockout viability, CellTiter-Glo, 60 h; active compounds read low. actives 1.5% (n = 140,000);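 active = viability at or under a set limit, the compound median less 4 SD, cut at about 6% in these data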;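 also: 0% = Hyamine 1622 control at 20 µM and 100% = untreated cell control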
# The depositor's hits bear a star; · = no result given.
SMILES,HCT116 PTEN-null,HUVEC prolif 384,H69AR growth 86K,Lung fibro prol,HCT116 bCat-KO
Cc1nc2cc(N3CCCCC3)c(NC(=O)c3cccnc3)cc2c(=O)n1Cc1ccccc1,102.3,71.9,32.9*,38.4*,102.5
CCN(CC)c1cc(C)c2cc(NC(=O)c3ccc(Br)o3)ccc2n1,8.9,28.0*,58.2,90.1,12.1
O=C(N/N=C\c1ccc(CNS(=O)(=O)c2ccc(Cl)cc2)o1)C(=O)Nc1ccc(Oc2ccccc2)cc1,2.0*,·,·,·,1.4*
Cc1cc(C)nc(N=Nc2c(O)n(Cc3ccc(Cl)cc3)c3ccccc23)n1,38.5,·,·,·,56.2
Cc1ccc(N2C(=O)NC(NC(=O)C3CC3)(C(F)(F)F)C2=O)cc1 (centres undefined),95.5,·,·,·,91.4
CCOCCCNS(=O)(=O)c1ccc(-n2cnnn2)c(OC)c1,96.3,103.0,108.0,97.8,94.9
N#CC1=C2SCC(O)(c3ccccc3)N2C(=O)CC1c1ccccc1F (centres undefined),26.2,36.8,15.4*,60.1,26.6
Cn1c(=N)n(CC(O)c2cccc3ccccc23)c2ccccc21 (centres undefined),32.1,88.4,26.5*,84.0,28.7
COc1ccc(N2CCN(C(=O)c3ccc(OCc4c(C)noc4C)c(OC)c3)CC2)cc1,93.4,101.5,92.3,95.5,89.6
O=C(/C=C/c1cccc(OCc2ccccc2)c1)c1cccnc1,0.7*,·,·,·,2.7*
CS(=O)(=O)c1ccc2nc(NC(=O)c3cccs3)sc2c1,74.1,75.0,25.2*,96.6,83.7
CC12CCC(c3c(C(=O)O)nn(-c4ccccc4)c31)C2(C)C (centres undefined),102.6,107.2,85.2,98.4,93.2
O=C(NCc1ccco1)c1ccc(Cn2c(=O)c3ccccc3n(Cc3ccc(Cl)cc3)c2=O)cc1,47.3,70.0,22.7*,69.5,69.1
Cn1cc(Br)c(C(=O)NNC(=O)c2cccc(Br)c2)n1,94.3,·,·,·,87.5
COc1ccc(/C=C/C(=O)c2ccccc2)cc1Cn1nnc2ccccc21,2.8*,·,·,·,2.9*
Cc1cccc(N2C(=N)SCC2=O)c1C,94.2,·,·,·,103.4
Fc1ccc(CNc2ncnc3c2cnn3-c2ccccc2)cc1,100.0,86.0,36.5*,88.3,104.3
Cc1cc(C)n(-c2nc(NCC(C)O)c3c4c(sc3n2)COC(C)(C)C4)n1 (centres undefined),76.2,91.8,58.5,92.6,72.7
Cc1cccc(Nc2nc(N)c([N+](=O)[O-])c(N3CC(C)CC(C)C3)n2)c1 (centres undefined),1.8*,·,·,·,1.4*
CCOC(=O)c1c(/N=C/C2=C(O)CC(C)(C)CC2=O)sc(C)c1C,98.8,·,·,·,98.4
Cc1ccccc1-c1nnc(-c2ccccc2)o1,85.4,99.8,92.0,93.2,88.1
Cc1cc(F)ccc1S(=O)(=O)Nc1ccccc1C(=O)Nc1ccccc1-c1nc2ccccc2[nH]1,3.9,·,·,·,3.7*
Cn1c(C23CC4CC(CC(C4)C2)C3)n[nH]c1=S,92.5,·,·,·,93.1
CCCc1nc2ccccc2c(C(=O)OCC(=O)NCc2ccco2)c1CC,106.3,90.4,70.7,94.2,88.4
C=CCSc1nc2ccccc2n1C(=O)/C=C/c1cc(OC)c(OC)c(OC)c1,2.4*,·,·,·,3.1*
SMILES,HCT116 PTEN-null,HUVEC prolif 384,H69AR growth 86K,Lung fibro prol,HCT116 bCat-KO
Cc1c(C(=O)Nc2cnccn2)oc2ccccc12,41.5,80.3,38.0*,83.5,45.6
N/C(Cc1ccc(Cl)cc1)=N\OC(=O)c1cccc2ccccc12,41.3,1.4*,-0.4*,56.7,38.7
Cc1cc(NC(=O)CN2CCN(c3ccccc3F)CC2)nc2c1c(=O)oc1ccccc12,·,52.5,34.3*,91.0,·
CC(=O)Nc1ccc2c(c1)C(=O)c1ccccc1C2=O,70.5,·,·,·,79.3
NC(=O)c1c(NC(=O)C2c3ccccc3Oc3ccccc32)sc2c1CCCCC2,85.3,·,·,·,81.7
O=C(N/N=C/c1cccc([N+](=O)[O-])c1)C1CC(=O)N(c2ccc(F)cc2)C1 (centres undefined),98.6,·,·,·,96.2
c1ccc(-c2c(-c3ccccc3)n(Cc3ccco3)c3ncnc(NCCCn4ccnc4)c23)cc1,54.2,44.0,9.1*,85.8,59.2
Cc1nc(SCC(=O)c2c(C)[nH]c3ccccc23)c2c(=O)n(C)c(=O)n(CC(C)C)c2n1,·,82.7,39.5*,96.0,·
Cn1c(C(=O)N2CCCC(C(=O)NCCCSC3CCCCC3)C2)cc2sccc21 (centres undefined),67.1,71.1,29.1*,93.8,70.9
COc1cccc(C(c2nnnn2Cc2ccccc2)N2CCN(C3CCCC3)CC2)c1OC (centres undefined),72.2,87.5,19.6*,102.2,66.5
Cc1ccc(OCC(=O)N2CCN(C(=O)Cc3ccccc3)CC2)cc1,93.2,103.3,104.9,101.8,97.0

# Source: PubChem BioAssay (SRMLSC)
